Test results from ChEMBL document CHEMBL4665761, “Optimizing the Benefit/Risk of Acetyl-CoA Carboxylase Inhibitors through Liver Targeting” (J Med Chem, 2020).
Converted amounts (≈) assume the structure as drawn.

Key:
[1] = Half life in Wistar-Hannover rat plasma at 4 mg/kg, po and measured up to 24 hrs by LC/MS-MS analysis; type: ADME, organism-based
[2] = Oral bioavailability in Wistar-Hannover rat plasma at 4 mg/kg and measured up to 24 hrs by LC/MS-MS analysis; type: ADME, organism-based
Method in brief: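 Plasma concentration–time data, n = 2, averaged. Cmax and Tmax read directly from the data. AUC0–24 by the linear trapezoidal rule. F calculated as dose-normalized AUC PO/IV.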

[3] = Inhibition of rat ACC2 using acetyl-CoA as substrate incubated for 20 mins in presence of [14C]O3 by liquid scintillation counting method
Method in brief: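 Purified rat isozyme in a 96-well radioenzymatic assay measuring incorporation of [14C]-bicarbonate into [14C]-malonyl-CoA. Dose-response run at saturating ATP, where IC50 approximates Ki for uncompetitive inhibitors.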

[4] = AUC (0 to 24 hrs) in cynomolgus monkey plasma at 1 mg/kg, iv and measured up to 72 hrs by LC/MS-MS analysis; type: ADME, organism-based, Macaca fascicularis; parameters: route intravenous, dose 1 mg/kg, time <=72
Method in brief: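 Cynomolgus monkeys received an IV solution of the tris salt in 2% N-methylpyrrolidone and 98% sulfobutylether-β-cyclodextrin (12.5%) in 50 mM TRIS buffer, pH 8.0. AUC0–24 came from plasma concentration–time data by the linear trapezoidal rule, averaged for n = 2.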

[5] = Thermodynamic solubility of the compound at pH 7.4 after 24 hrs; type: physicochemical; settings: buffer, read-out: Therm_solubility
[6] = Drug uptake in Wistar-Hannover rat liver at 10 mg/kg, po after 6 hrs by LC/MS-MS analysis; type: ADME, organism-based; settings: read-out: Drug uptake
Method in brief: (§1)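 Male Wistar-Hannover rats, n = 2 or 3, given an oral suspension in 0.5% methyl cellulose with 0.1% Tween 80; one compound was dosed as the HCl salt. Total plasma and liver concentrations were measured 6 h post-dose. Kp = liver/plasma total concentration. Kpu,u uses fu values from equilibrium dialysis.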

[7] = molecular target: UDP-glucuronosyltransferase 1A4 (Homo sapiens, UniProt P22310); experiment: Inhibition of UGT1A4 in human liver microsomes incubated for 30 mins in presence of UDPGA by LC-MS/MS analysis; type: ADME
Chain of UDP-glucuronosyltransferase 1A4 (P22310 whole entry): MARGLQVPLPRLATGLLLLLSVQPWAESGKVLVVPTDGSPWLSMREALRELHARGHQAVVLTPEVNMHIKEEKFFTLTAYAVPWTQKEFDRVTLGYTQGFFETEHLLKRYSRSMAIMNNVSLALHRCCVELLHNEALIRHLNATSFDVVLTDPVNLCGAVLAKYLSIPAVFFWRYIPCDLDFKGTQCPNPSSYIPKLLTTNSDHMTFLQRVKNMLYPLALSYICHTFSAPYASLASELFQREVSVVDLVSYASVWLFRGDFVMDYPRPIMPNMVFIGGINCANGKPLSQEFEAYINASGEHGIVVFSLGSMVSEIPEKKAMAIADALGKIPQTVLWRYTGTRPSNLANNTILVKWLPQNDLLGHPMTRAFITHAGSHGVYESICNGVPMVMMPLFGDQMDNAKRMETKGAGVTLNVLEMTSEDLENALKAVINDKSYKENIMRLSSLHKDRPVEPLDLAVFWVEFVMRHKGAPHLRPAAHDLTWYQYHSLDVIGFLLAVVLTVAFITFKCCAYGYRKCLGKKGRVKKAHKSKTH

OATP1B1 = molecular target: T1, OATP1B1 (Homo sapiens, UniProt Q9Y6L6); experiment: Substrate activity at human OATP1B1 stably expressed in HEK293 cells assessed as ratio of total to passive cellular uptake at 1 to 3 uM incubated for 0.5 to 4 mins by LC/MS-MS analysis; type: ADME, cell-based; settings: HEK293 cells stably expressing human OATP1B1, dose 1-3 µM, time 0.5-4 min
T1 sequence (Q9Y6L6 whole entry): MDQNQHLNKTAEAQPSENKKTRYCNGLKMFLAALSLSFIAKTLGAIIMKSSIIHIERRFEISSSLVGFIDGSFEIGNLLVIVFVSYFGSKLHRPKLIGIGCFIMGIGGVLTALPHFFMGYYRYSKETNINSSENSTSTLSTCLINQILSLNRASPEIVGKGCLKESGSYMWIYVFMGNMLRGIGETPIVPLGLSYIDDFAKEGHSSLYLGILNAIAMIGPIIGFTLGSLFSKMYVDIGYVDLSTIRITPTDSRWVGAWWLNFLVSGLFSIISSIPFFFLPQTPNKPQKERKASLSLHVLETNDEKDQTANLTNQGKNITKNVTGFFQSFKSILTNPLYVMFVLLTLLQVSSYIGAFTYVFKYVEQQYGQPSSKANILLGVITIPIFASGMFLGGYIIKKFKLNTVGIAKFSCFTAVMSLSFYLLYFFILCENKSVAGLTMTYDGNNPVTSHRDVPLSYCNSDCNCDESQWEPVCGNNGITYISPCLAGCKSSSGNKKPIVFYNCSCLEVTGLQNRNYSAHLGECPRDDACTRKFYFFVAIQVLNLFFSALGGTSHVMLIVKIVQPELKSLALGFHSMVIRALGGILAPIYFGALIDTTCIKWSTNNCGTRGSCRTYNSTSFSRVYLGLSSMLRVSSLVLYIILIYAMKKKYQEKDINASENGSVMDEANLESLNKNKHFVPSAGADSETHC
Method in brief: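 Stably transfected HEK293 cells and wild-type parental cells, cultured to confluency in DMEM with 10% heat-inactivated FBS and 5 µg/mL blasticidin. Uptake at 1–3 µM in HBSS/20 mM HEPES pH 7.4, 37 °C, 0.5–4.0 min. Cells washed in ice-cold buffer, lysed in MeOH, quantified by LC-MS/MS and normalized to protein. Ratio is transfected/parental uptake; >2 denotes substrate.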

[8] = Induction of CYP3A4 mRNA expression in human hepatocytes at 0.5 to 200 uM; type: ADME, cell-based, Hepatocyte; settings: dose 0.5-200 µM
Method in brief: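 Individual human hepatocyte lots treated at 0.5–200 µM. Read-out is messenger RNA levels of CYP1A2 and CYP3A4.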

[9] = Clearance in cynomolgus monkey plasma at 1 mg/kg, iv and measured up to 72 hrs by LC/MS-MS analysis; type: ADME, organism-based, Macaca fascicularis
Method in brief: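 Cynomolgus monkeys dosed 1 mg/kg IV as the tris salt in 2% N-methylpyrrolidone/98% sulfobutylether-β-cyclodextrin (12.5%) in 50 mM TRIS, pH 8.0, or PO as the tris salt. Plasma was analysed by LC-MS/MS, n = 2. CL = IV dose/AUC; Vss = dose/(AUC × elimination rate constant); Cmax taken from observed data.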

Acetyl-CoA carboxylase 1 = Acetyl-CoA carboxylase 1 (Homo sapiens, UniProt Q13085); experiment: Uncompetitive inhibition of human ACC1 incubated for 15 mins in presence of ATP by Line weaver-Burk plot analysis
Method in brief: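 Radioenzymatic assay with purified ACC isozymes, measuring [14C]-bicarbonate incorporation into [14C]-malonyl-CoA. Mode of inhibition taken from substrate concentration-dependence experiments varying ATP or carbonate. IC50 dose-response run at saturating ATP.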

[10] = Genotoxicity in Salmonella typhimurium TA1537 by Ames test; type: toxicity; settings: salmonella enterica subsp. enterica serovar typhimurium
Method in brief: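 Ames test in Salmonella strains TA98, TA100, TA1535 and TA1537, run with and without aroclor-induced rat liver S9 plus NADPH.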

CHO = experiment: Genotoxicity in CHO cells by micronucleus test; type: toxicity, cell-based, Cricetulus griseus; settings: chinese hamster
Method in brief: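 In vitro micronucleus assay in Chinese hamster ovary or TK6 cells, run with and without metabolic activation by aroclor-induced rat liver S9 fraction plus NADPH.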

OATP2B1 = OATP2B1 (Homo sapiens, UniProt O94956); experiment: Substrate activity at human OATP2B1 stably expressed in HEK293 cells assessed as ratio of total to passive cellular uptake at 1 uM incubated for 0.5 to 4 mins by LC/MS-MS analysis; type: cell-based; settings: HEK293 cells stably expressing human OATP2B1, time 0.5-4 min
Chain of OATP2B1 (O94956 whole entry): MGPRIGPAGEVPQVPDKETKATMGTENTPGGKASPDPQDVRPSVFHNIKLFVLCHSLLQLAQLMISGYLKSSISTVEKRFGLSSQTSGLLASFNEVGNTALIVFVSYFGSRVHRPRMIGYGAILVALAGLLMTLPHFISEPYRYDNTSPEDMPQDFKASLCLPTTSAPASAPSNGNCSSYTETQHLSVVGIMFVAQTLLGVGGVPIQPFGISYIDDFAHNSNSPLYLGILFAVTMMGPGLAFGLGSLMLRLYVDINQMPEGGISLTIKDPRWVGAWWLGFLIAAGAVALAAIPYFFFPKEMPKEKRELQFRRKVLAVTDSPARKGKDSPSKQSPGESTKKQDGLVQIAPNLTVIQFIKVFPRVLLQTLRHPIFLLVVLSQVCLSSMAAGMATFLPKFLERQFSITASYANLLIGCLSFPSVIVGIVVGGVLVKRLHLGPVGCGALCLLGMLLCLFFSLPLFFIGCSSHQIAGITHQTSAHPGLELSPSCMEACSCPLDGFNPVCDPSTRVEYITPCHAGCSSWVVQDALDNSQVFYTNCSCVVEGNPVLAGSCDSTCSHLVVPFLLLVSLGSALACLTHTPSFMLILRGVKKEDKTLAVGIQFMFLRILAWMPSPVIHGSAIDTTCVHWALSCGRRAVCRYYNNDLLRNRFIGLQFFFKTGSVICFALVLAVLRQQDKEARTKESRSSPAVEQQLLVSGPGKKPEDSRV
Method in brief: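 HEK293 cells stably transfected with the transporter, plus wild-type cells, grown to confluence in DMEM with 10% heat-inactivated FBS and 5 µg/mL blasticidin. Washed with HBSS/20 mM HEPES, pH 7.4, then incubated with compound at 37 °C for 0.5–4.0 min. Cells washed ice-cold, lysed in MeOH for LC-MS/MS, uptake normalized to BCA protein. Ratio = transfected/wild-type uptake, averaged over time points.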

[11] = molecular target: P-glycoprotein 1 (Homo sapiens); experiment: Inhibition of human ABCB1 expressed in MDCK2-LE cells in presence of […]
[12] = Drug uptake in Wistar-Hannover rat assessed as plasma concentration at 10 mg/kg, po after 6 hrs by LC/MS-MS analysis; type: ADME, organism-based; method in brief: as §1

| half-life [1] [h] | bioavailability [2] [%] | IC50 [3] [nM] | AUC(0-t) [4] [ng·h/mL] | solubility thermodynamic at 24 h [5] [µM] | concentration at 6 h [6] [ng/mL] | IC50 [7] [nM] | uptake ratio at up to 3 µM (OATP1B1) | Activity [8] | clearance [9] [mL/min/kg] | IC50 (Acetyl-CoA carboxylase 1) [nM] | uptake ratio at 1 µM (OATP2B1) | IC50 [11] [nM] | concentration at 6 h [12] [ng/mL] | Compound | Activity [10] | Activity (CHO) |
| --- | --- | --- | --- | --- | --- | --- | --- | --- | --- | --- | --- | --- | --- | --- | --- | --- |
| 5.7 | 27 |  |  |  |  |  |  |  |  |  |  |  |  | COc1cc(C(=O)N2CCC3(CC2)CC(=O)c2nn(C(C)(C)C)cc2O3)cc(-c2ccc(C(=O)O)cc2)n1 |  |  |
|  |  | 8.24 | 14000 | 234 (≈ 118 µg/mL) | 24600 | > 20000 | 3.5 | Not Active | 1.3 | 12.4 | 7 | 39000 | 314 | COc1cc(C(=O)N2CCC3(CC2)CC(=O)c2c(cnn2C(C)C)C3)cc(-c2ccc(C(=O)O)cc2)n1 [CLESACOSTAT] | Non-Toxic | Non-Toxic |
